Assay outcomes (PubChem)
WT yeast gro inh = growth inhibition of WT yeast, mitochondrial fusion screen. mitochondrial fusion phenotypic screen, WT strain. inhibition, % at 10 µM. 190,000 tested, 2.1% active. AID 1362; in the data active means inhibition above about 58%; tested in S. cerevisiae
PMI act hi M6P = PMI (human) activation, high substrate; P34949; coupled PMI enzyme assay, resazurin fluorescence, 20 min; hits give high values; 1 = untreated enzyme, 0 = substrate-free blank; activation factor at 20 µM; 190,000 tested, 0.34% active; AID 1216;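 active means activation factor of 2 or more at 20 µM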
Target sequence (P34949 whole entry, looked up): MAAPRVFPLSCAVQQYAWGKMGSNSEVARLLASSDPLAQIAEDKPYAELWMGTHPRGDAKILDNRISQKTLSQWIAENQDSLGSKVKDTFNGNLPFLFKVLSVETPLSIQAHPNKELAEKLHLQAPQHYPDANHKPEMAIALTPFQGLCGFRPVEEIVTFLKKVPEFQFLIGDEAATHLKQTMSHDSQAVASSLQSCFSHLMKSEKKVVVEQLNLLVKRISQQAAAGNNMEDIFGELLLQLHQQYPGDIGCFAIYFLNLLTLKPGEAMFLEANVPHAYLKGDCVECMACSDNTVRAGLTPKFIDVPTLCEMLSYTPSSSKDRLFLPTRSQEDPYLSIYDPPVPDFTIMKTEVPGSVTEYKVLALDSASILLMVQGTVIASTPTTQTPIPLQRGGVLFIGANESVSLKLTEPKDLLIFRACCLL
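Test system: human phosphomannose isomerase with PGI, G6PDH, diaphorase coupling enzymes; amount: 15 ng/mL PMI; incubation: enzyme reaction with compound 20 min at room temperature; technique: resorufin fluorescence (Ex 544/Em 590 nm) from resazurin via diaphorase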
Diaphorase act = counter-screen for diaphorase-based assays: diaphorase activators and chemical reducers; Diaphorase/resazurin coupled assay, resorufin fluorescence, 16 min; hits give high values; 1 = vehicle wells, 0 = NADH-free wells; activation factor at 20 µM; 190,000 tested, 0.005% active;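 active means diaphorase activity raised at least twofold by the compound at 20 µM; inactive means activation factor below 2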
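Assay system: Purified diaphorase enzyme from Clostridium kluyveri | Amount: Enzyme 0.07 U/mL final | Dosing: Compound 20 µM once, DMSO 1% | Timing: 16 min reaction at room temperature | Detection: Fluorescence, excitation 544 nm and emission 590 nm | Evaluation: Higher resorufin formation from activation or reduction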
L major viab = inhibitors of Leishmania major promastigote growth. Leishmania major promastigotes, resazurin fluorescence viability. 200,000 tested, 9% active. inhibition, % at 10 µM. AID 1063; in the data active means inhibition above about 50%;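 further: promastigotes grown with compound for 44 hours at 28 °C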
PMI act = phosphomannose isomerase (human) activation; purified human PMI, coupled resazurin fluorescence, 20 min; hits give high values; 1 = vehicle control, 0 substrate-free wells; AID 1214; 190,000 tested, 0.005% active; P34949; activation factor at 20 µM;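 active means activation factor of 2 or more at 20 µM, relative to plate controls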
An asterisk follows results filed as active; · = not tested or not shown. Rows were chosen to be rich in hits. Some 10% of all compounds tested hit in one or more screens of this group.

SMILES	WT yeast gro inh	PMI act hi M6P	Diaphorase act	L major viab	PMI act
CCN(CC)c1ccc(CNCCc2ccccc2F)cc1	23	0.9	0.9	94*	1
CCOC(=O)C1(CCOc2ccccc2)CCN(C2Cc3ccccc3C2)CC1	30	0.9	0.9	88*	0.9
CC(=O)OC1(c2ccccc2)CCN(C2CCCCC2)CC1C (stereo not given)	10	1	0.8	16	1
Cc1ccc(-n2c(O)c(C=Nc3ccc(Br)cn3)c(=O)[nH]c2=O)cc1	-6	1.1	0.8	-5	1.2
CC1(C)CSC(=NCc2ccccc2)N1	-8	1.1	1	11	1.1
O=C(Cc1ccccc1)N1CCN(Cc2cccnc2)CC1	-3	1.1	1	-1	1
CCN1CCN(Cc2cc(Br)ccc2O)CC1	-41	1.2	1	85*	1.1
CCOC(=O)C1(CCc2ccccc2)CCN(Cc2csc(C(C)=O)c2)CC1	13	1	1.1	83*	0.9
C/C(=N\N1CCCCC1c1cccnc1)c1c(O)n(C2CCCCC2)c(=S)[nH]c1=O (stereo not given)	74*	0.9	0.8	45	0.9
CN(C)C(=O)Oc1ccc(OC(=O)c2ccccc2)cc1	3	0.9	0.8	-3	0.9
Cc1ccc(S(=O)(=O)NC(Cc2cnc[nH]2)C(=O)O)cc1 (stereo not given)	-15	1	1	27	1.1
CCc1ccc(-c2nn(Cc3ccccc3)cc2C=O)cc1	20	1	0.8	18	1
CN1C(=O)NC(=O)/C(=C\C=C\c2ccccc2[N+](=O)[O-])C1=O	-7	0.8	0.8	42	0.8
O=C(COc1ccc(Br)cc1)N1CCN(C2CCCC2)CC1	-3	1	1	93*	1
COCCNC(=O)c1c(NC(=O)c2ccc(Br)o2)n(Cc2ccccc2)c2nc3ccccc3nc12	-11	0.5	0.8	14	0.9
CC(C)CNC(=O)c1c(N)n(Cc2ccc3c(c2)OCO3)c2nc3ccccc3nc12	17	0.6	0.7	68*	0.6
CCCc1[nH]nc2c1C1(C(=O)N(Cc3ccccc3)c3ccccc31)C(C(=O)OC)=C(N)O2 (stereo not given)	-8	0.9	0.9	82*	0.8
O=Cc1cn(Cc2cccc(F)c2)c2ccccc12	-14	1.1	1	59*	1.1
O=C(c1ccc(N2CC3CC(C2)c2cccc(=O)n2C3)c([N+](=O)[O-])c1)N1CCCCC1 (stereo not given)	-25	1	0.9	55*	0.9
COc1ccc(N=Cc2c(O)n(-c3ccc(C)cc3)c(=O)[nH]c2=O)cc1	2	1	1	10	1
Cc1nc2ccccc2c(=O)n1-c1ccc(Br)cc1[N+](=O)[O-]	2	1.1	0.3	-6	1.1
Clc1ccc2c(c1)C(OC1CN3CCC1CC3)c1ccccc1CS2 (stereo not given)	22	1	0.9	100*	1.1
COc1ccc(/C=C/C(=O)c2c(O)n(CCC3=CCCCC3)c(=O)[nH]c2=O)cc1	-13	1	0.9	77*	0.9
Nc1c(C(=O)NCc2ccco2)c2nc3ccccc3nc2n1CCN1CCCCC1	8	1	0.7	64*	1
COC(=O)C1C2c3ccccc3C(c3ccccc32)C1C(=O)OC (stereo not given)	4	1.1	1	-3	1.1
SMILES	WT yeast gro inh	PMI act hi M6P	Diaphorase act	L major viab	PMI act
O=C(Nc1ccc(Cl)cc1C(=O)c1ccccc1)c1ccccc1	14	1.1	1	69*	1
CC1OC(NCCc2ccccc2)C(O)C(O)C1O (stereo not given)	-5	1	1	-2	1
O=C(COc1ccc(Cl)cc1)N1CCN(Cc2ccc([N+](=O)[O-])cc2)CC1	31	1.1	0.8	67*	1
COc1ccc(CCN(C)Cc2ccc(F)cc2F)cc1OC	1	1.1	1	5	1.1
O=C(Cc1ccccc1)OCCN1CCCCC1	9	1	1	-5	1.1
CCOP(=O)(OCC)C(C)(C)NC(=O)C(Cl)(Cl)Cl	-1	1	0.9	-4	1
O=C(Cc1ccccc1)N1CCN(CC2CC=CCC2)CC1 (stereo not given)	10	1	0.9	81*	0.9
Cc1ccc2c(c1)C1CN(C)CCC1N2C(=O)c1ccc(Br)o1 (stereo not given)	0	0.9	0.9	0	0.9
CN1C(=O)/C(=C/c2ccc(N3CCCCCC3)o2)C(=O)NC1=S	10	1.1	0.9	21	1.1
COc1ccc(Br)cc1CN1CCN(CCO)CC1	24	1.1	0.8	8	1
Fc1ccc2c(c1)nnn2C1CCN(Cc2nnnn2CCc2ccccc2)CC1	8	1	0.8	4	1.1
Cc1ccc2c(c1)C1CN(C)CCC1N2C(=O)Nc1cccc(C(F)(F)F)c1 (stereo not given)	4	0.8	0.9	50*	0.8
CCOC(=O)C1SC2(C(F)F)CC1(O)c1c(c(OC)c3occc3c1OC)O2 (stereo not given)	64*	1	1	3	1
O=C1c2cccc3cccc(c23)C(=O)N1/N=C/c1c(O)n(-c2ccccc2)c(=O)[nH]c1=O	6	1	0.9	2	1.1
CCn1ccnc1CN1CCCC(C(=O)c2cc(F)ccc2OC)C1 (stereo not given)	16	1.1	1.2	13	1.1
CCOC(=O)C1(c2ccccc2)CCN(CC(=O)Nc2ccc(C)cc2)CC1	10	0.9	0.9	9	1
CC(Cc1ccccc1Sc1ccccc1)N(C)C (stereo not given)	20	1	0.9	100*	1.1
CCCCCn1c(=O)c(C(=O)Nc2cnccn2)c(O)c2ccccc21	5	1.1	0.9	98*	1
CC1CCCCN1C(=O)c1ccc(N2CC3CC(C2)c2cccc(=O)n2C3)c([N+](=O)[O-])c1 (stereo not given)	-17	1.1	1	65*	1
CN(C(=O)Oc1ccc(C(=O)c2ccc(Cl)cc2)cc1)c1ccccc1	25	1	0.9	56*	0.9
CCCCN1C(=O)/C(=C/c2ccc(N3CCCCCC3)cc2)C(=O)NC1=S	14	0.7	0.7	59*	1.1
O=C1NC(=O)N(Cc2ccccc2)C(=O)/C1=C/c1cnc(-c2ccccc2)nc1	6	1.3	0.9	-3	1.2
O=C(COC(=O)c1cccc(O)c1)Nc1ccc(Cl)cc1C(=O)c1ccccc1	44	0.7	0.6	-2	0.8
CN1CCN(c2cc(N3CCCCCC3)c(F)cc2[N+](=O)[O-])CC1	17	0.8	0.8	99*	1
CCC(=NCc1cccnc1)c1c(O)n(C2CCCCC2)c(=O)[nH]c1=O	-8	0.9	0.9	14	0.9
O=C(c1ccco1)c1cn(Cc2ccc(Cl)cc2)c2ccccc12	69*	1	0.9	80*	1
